Source: ChEMBL document CHEMBL4513216, “Probing the Open Global Health Chemical Diversity Library for Multistage-Active Starting Points for Next-Generation Antimalarials” (ACS Infect Dis, 2020)

Assay: Toxicity liver stage against HepG2, at 10uM
Assay type: cell-based
Parameters: test concentration 10 uM, cell line HepG2-A16-CD81EGFP
Conditions: human, HepG2-A16-CD81EGFP cells; read-out: INHIBITION
Procedure, shortened: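 Uninfected HepG2-A16-CD81EGFP cells, 3 × 10^3 per well, 1536-well, plated on prespotted compound at 10 μM final, parasite-free screening media added to match infected plates; puromycin 10 μM positive, DMSO 0.5% negative; run in parallel with 48 h PbLuc assay at 37 °C, 5% CO2; viability by CellTiter-Glo luminescence, normalized to controls.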

Structure (SMILES) | cytotoxicity at 10 µM [%]
COc1cccc(NC(=O)Cn2c(=O)nc(N)c3cc(C)sc32)c1 | -8.72
O=C(NCC1(CO)CC1)c1ccccc1Cl | 5.47
O=C(NCC1(CO)CC1)c1ccccc1C(F)(F)F | 4
CC(=O)NCCn1ccc(-c2ccccn2)n1 | 7.38
CC(=O)NCC(=O)N1CCC2(COCc3c(C)nc(N(C)C)nc32)C1 (stereo not drawn) | 1.41
NC(=O)c1c(NC(=O)CCC(=O)O)sc2c1CCc1ccccc1-2 | -1.99
COc1cc(OCC(=O)NCCc2ccccc2)cc(OC)c1OC | 0.285
CC1CCN(C(=O)Cn2nc(Br)nc2Br)CC1 | -1.8
COC(=O)CCc1c(C)nn(-c2nc(C)cc(=O)[nH]2)c1C | 9.22
O=c1ccc(-c2cccs2)nn1CN1CCN(Cc2ccccc2)CC1 | -3.73
O=C(c1ccnnc1)N1C[C@H](Oc2cccnc2)[C@H]2OCCC[C@H]21 | -14.7
Cc1ccn(-c2ccnc(N3CCC(N4CCCCC4)CC3)n2)n1 | 4.54
Cc1nc(C)c(C(=O)N2CCc3nnc(C4CCCCN4C)n3CC2)s1 (stereo not drawn) | 0.642
O=C(c1cc(-c2cccnc2)[nH]n1)N1CCCC(Cc2ccccn2)C1 (stereo not drawn) | 7.5
CC(C)n1nnc(CC(=O)NCC2(c3ccccc3F)CCCC2)n1 | -0.325
Oc1nc(C2CCN(Cc3ccccn3)CC2)cc2ccccc12 | 11.8
Cc1nn(C)cc1NC(=O)CC1CCN(CCc2ccccc2)CC1 | -4.92
c1cc(-c2cnc(NC3CC3)nc2[C@H]2CCCO2)ccn1 | 9.83
O=C(Cn1cccc2cc(-c3ccc(F)cc3)nc1-2)N1CCC(O)CC1 | -7.74
Cc1cc(CN2CCN(Cc3ccc(C#N)cc3F)CC2)no1 | 1.71
NC(=O)CCOc1ccc(NC(=O)c2ccccc2OC(F)F)cc1 | 9.62

Structure (SMILES) | cytotoxicity at 10 µM [%]
O=C(Cc1cccs1)NCCNc1nccc(C(F)(F)F)n1 | 10.9
CN1CCC(N(Cc2ccccc2)C(=O)c2nccn3ccnc23)CC1 | 3.52
CCN(Cc1ccncc1)C1CCN(c2ccccc2)C1=O (stereo not drawn) | -1.83
CN(C)C(=O)N1CCN(Cc2cnc(-c3ccsc3)s2)CC1 | 2.03
CC(Cn1cncn1)NC(=O)N1CC2(CCCC2)c2ccccc21 (stereo not drawn) | 5.65
Cc1cccc(OCCCNC(=O)Cn2ccc(C)cc2=O)c1 | -4.42
CN(C)C(=O)CCS(=O)(=O)Cc1ccn(-c2cccc(F)c2)n1 | -5.71
CCCNC(=O)CN1CCC(NCc2c(C)nn(C)c2OC)CC1 | -5.32
CC(C)OCCC(=O)N1CCN(CC(O)c2ccccc2)CC1 (stereo not drawn) | -8.09
O=C(COC1CCCC1)NCCc1noc(-c2ccccn2)n1 | 3.41
COCc1nccc(C2CCCN(Cc3ccccc3C#N)C2)n1 (stereo not drawn) | 6.05
COc1ccnc(N2CCN(C(=O)c3csc(C)n3)CC2)n1 | 0.313
COc1ccc(OCCNc2cccc(C(=O)N3CCOCC3)c2)cc1 | 7.08
Cc1nn(C)c(Cl)c1C(=O)NCc1cccnc1N1CCOCC1 | -132
OC(CN(Cc1ccccc1)Cc1cccnc1)c1ccco1 (stereo not drawn) | -0.408
CC(C#N)CNS(=O)(=O)c1ccc(F)c(Br)c1 (stereo not drawn) | -1.69
CN(C)C(=O)c1ccc(OC2CCCC2)cc1 | -3.51
Cc1noc(C)c1CNc1ccc2nc(C3CC3)sc2c1 | 10.8
CC1CCCN(S(=O)(=O)N2CCOC3(CCCC3)C2)C1 (stereo not drawn) | -1.57
c1csc(SCC2CN=C(N3CCOCC3)S2)c1 (stereo not drawn) | 10.3
CCC(NCc1ccccc1)c1ccccc1OCC(=O)NC (stereo not drawn) | 16.2

Structure (SMILES) | cytotoxicity at 10 µM [%]
CS(=O)(=O)Nc1cccc(C(=O)Nc2ccc3c(c2)C(=O)NC3)c1 | 5.91
CN(C)C1(CNC(=O)C2CCCN2Cc2ccc(F)cc2)CCOCC1 (stereo not drawn) | 3.25
N#Cc1cc(Cl)ccc1N1CCN(C(=O)C2CCC2)CC1 | 10.1
CCN(Cc1ccoc1)C(=O)C1CCN(C(=O)OC(C)(C)C)C1 (stereo not drawn) | -15.5
O=S(=O)(Cc1ccccc1)NCc1nnc2n1CCC2 | 16.2
COCC(NC(=O)NCc1cccc(Cl)c1)c1ccco1 (stereo not drawn) | 6.4
CCN1CC(C(=O)NC(C)(C)CC(C)(C)C)CC1=O (stereo not drawn) | -4.72
CN(C)CCCNC(=O)c1cc(Br)c2c(c1)OCCO2 | 13.3
CSCc1nc(C(C)(C)NC(=O)OC(C)(C)C)no1 | -8.44
COCCn1cc(C(=O)N2CCCC2c2cc(C)no2)ccc1=O (stereo not drawn) | -17.7
Cc1cn(CC(=O)NC2CCN(S(C)(=O)=O)CC2)c2ccccc12 | 1.44
Cc1ccc(CNC(=O)Nc2cc(C(F)(F)F)c[nH]c2=O)cn1 | -21.8
O=C1CCCCN1Cc1cccc(NC(=O)N2CCSCC2)c1 | -9.99
Cc1cccc(N2CCN(CCNC(=O)c3ccnn3C)CC2)c1 | 10.4
COCC(=O)N1CCc2ccc(=O)n(CC3CC3)c2CC1 | 6.7
O=C(c1cccnc1)N1CCC2(CC1)CN(c1ccccn1)CCO2 | -69.5
N#Cc1cccc(N2CC3(CCN(C(=O)c4ccnnc4)C3)CC2=O)c1 (stereo not drawn) | 2.64
Cn1nc(CN2CCCCC2)c2c1CN(C(=O)c1ccoc1)C2 | 2.83
CC(C)CNS(=O)(=O)c1ccc(C(=O)N(C)CCc2cn[nH]c2)cc1 | 4.48
CC1=C(CCN2CCCC(O)C2)C(C)(C)CCC1 (stereo not drawn) | 3.43
CN(C)C(=O)c1ccc2c(c1)N(C)C(CC(=O)NC(CO)CO)CO2 (stereo not drawn) | -4.36

Structure (SMILES) | cytotoxicity at 10 µM [%]
CCC(C(=O)NC1CCCC1)n1ccc2ncccc2c1=O (stereo not drawn) | 4.2
COCCN(C/C=C/c1ccccc1)Cc1nccs1 | 42.8
CCCc1ccc2oc(C(=O)N3CCN(CCOC)CC3)c(C)c2c1 | -8.36
Cc1n[nH]c(C)c1CCN(C)C(=O)C(c1cccnc1)N1CCOCC1 (stereo not drawn) | -0.593
Cc1cc2c(cc1C(=O)N1CCC3(CC(=O)NC3=O)C1)OCCO2 (stereo not drawn) | 7.15
CCn1nc(C)c(CCNC(=O)c2coc(CN3CCOCC3)c2)c1C | -0.386
Cc1cc(N2CCCN(C(=O)Cc3csc(C)n3)CC2)ccn1 | -12
NC(=O)C1CCN(c2nc3nccc(-c4ccccc4)c3c(=O)[nH]2)CC1 | -9
CC(C)c1nc(C2CCCN2CCS(=O)(=O)c2ccccc2)no1 (stereo not drawn) | -5.28
CCN(CC)c1ccc(C(=O)N2CCCC(n3cncn3)C2)cn1 (stereo not drawn) | -4.78
Cc1nc(C)n(CC2CCCN2Cc2cn(-c3ccccc3)nn2)n1 (stereo not drawn) | 3.87
CCN(CC)C1CCN(C(=O)NCc2nncn2CC)CC1 | 2.72
Cc1c(CN2CCc3nc4sccc4c(=O)n3CC2)cnn1C | -2.75
O=C(Nc1cccnc1)[C@H]1C[C@@H]2CCN(c3nncs3)C[C@H]2O1 | -13.3
CN1CCOCC12CCN(Cc1ccoc1)CC2 | 2.93
NC(=O)N1CCC2(CCN(Cc3cccc(F)c3)CC2)CC1 | -10.1
O=S(=O)(c1cccc(F)c1)N1CC[C@H]2[C@H]1CCN2c1ncccn1 | -4.35
Cn1cccc1C(=O)NCc1cnc2n1CCN(CC1CC1)C2 | 11.8
c1cnc(N2Cc3nccn3CC(COc3cccnc3)C2)nc1 (stereo not drawn) | 10.7
COCc1cncc2c1CCN(Cc1ccccn1)C2 | -10.2
